How the values were obtained:
Type in all cases: functional
HOP-92 = assay: Cytotoxicity against human HOP92 cells assessed as growth inhibition at 10 uM after 48 hrs by sulphorhodamine B assay; conditions: HOP-92, 48 h, read-out: GI
Outline: (§1)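 NCI-60 one-dose screen per the NCI Drug Evaluation Branch protocol. Cells given a single 10 µM concentration with 48 h continuous exposure. Growth estimated by sulphorhodamine B protein assay. Result expressed as percentage growth inhibition relative to untreated growth.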

NCI-H23 = assay: Cytotoxicity against human NCI-H23 cells assessed as growth inhibition at 10 uM after 48 hrs by sulphorhodamine B assay; conditions: NCI-H23, 48 h, read-out: GI; outline: as §1
[1] = Cytotoxicity against human EKVX cells assessed as growth inhibition at 10 uM after 48 hrs by sulphorhodamine B assay; conditions: read-out: GI; outline: as §1
A549 = assay: Cytotoxicity against human A549 cells assessed as growth inhibition at 10 uM after 48 hrs by sulphorhodamine B assay; conditions: A549, 48 h, read-out: GI; outline: as §1
NCI/ADR-RES = assay: Cytotoxicity against human NCI/ADR-RES cells assessed as growth inhibition at 10 uM after 48 hrs by sulphorhodamine B assay; conditions: read-out: GI; outline: as §1
SNB-75 = assay: Cytotoxicity against human SNB75 cells assessed as growth inhibition at 10 uM after 48 hrs by sulphorhodamine B assay; conditions: SNB-75, 48 h, read-out: GI; outline: as §1
U-251 = assay: Cytotoxicity against human U251 cells assessed as growth inhibition at 10 uM after 48 hrs by sulphorhodamine B assay; conditions: U-251, 48 h, read-out: GI; outline: as §1
SNB-19 = assay: Cytotoxicity against human SNB19 cells assessed as growth inhibition at 10 uM after 48 hrs by sulphorhodamine B assay; conditions: SNB-19, 48 h, read-out: GI; outline: as §1
SF-295 = assay: Cytotoxicity against human SF295 cells assessed as growth inhibition at 10 uM after 48 hrs by sulphorhodamine B assay; conditions: SF-295, 48 h, read-out: GI; outline: as §1
DU-145 = assay: Cytotoxicity against human DU145 cells assessed as growth inhibition at 10 uM after 48 hrs by sulphorhodamine B assay; conditions: DU-145, 48 h, read-out: GI; outline: as §1
SF-268 = assay: Cytotoxicity against human SF268 cells assessed as growth inhibition at 10 uM after 48 hrs by sulphorhodamine B assay; conditions: SF-268, 48 h, read-out: GI; outline: as §1
PC-3 = assay: Cytotoxicity against human PC3 cells assessed as growth inhibition at 10 uM after 48 hrs by sulphorhodamine B assay; conditions: PC-3, 48 h, read-out: GI; outline: as §1
UACC-62 = assay: Cytotoxicity against human UACC62 cells assessed as growth inhibition at 10 uM after 48 hrs by sulphorhodamine B assay; conditions: UACC-62, 48 h, read-out: GI; outline: as §1
SK-MEL-2 = assay: Cytotoxicity against human SK-MEL-2 cells assessed as growth inhibition at 10 uM after 48 hrs by sulphorhodamine B assay; conditions: SK-MEL-2, 48 h, read-out: GI; outline: as §1
SK-MEL-5 = assay: Cytotoxicity against human SK-MEL-5 cells assessed as growth inhibition at 10 uM after 48 hrs by sulphorhodamine B assay; conditions: SK-MEL-5, 48 h, read-out: GI; outline: as §1
M14 = assay: Cytotoxicity against human M14 cells assessed as growth inhibition at 10 uM after 48 hrs by sulphorhodamine B assay; conditions: M14, 48 h, read-out: GI; outline: as §1
LOX IMVI = assay: Cytotoxicity against human LOXIMVI cells assessed as growth inhibition at 10 uM after 48 hrs by sulphorhodamine B assay; conditions: read-out: GI; outline: as §1
UO-31 = assay: Cytotoxicity against human UO31 cells assessed as growth inhibition at 10 uM after 48 hrs by sulphorhodamine B assay; conditions: UO-31, 48 h, read-out: GI; outline: as §1
CAKI-1 = assay: Cytotoxicity against human Caki1 cells assessed as growth inhibition at 10 uM after 48 hrs by sulphorhodamine B assay; conditions: CAKI-1, 48 h, read-out: GI; outline: as §1
RXF 393 = assay: Cytotoxicity against human RXF393 cells assessed as growth inhibition at 10 uM after 48 hrs by sulphorhodamine B assay; conditions: RXF 393, 48 h, read-out: GI; outline: as §1
ACHN = assay: Cytotoxicity against human ACHN cells assessed as growth inhibition at 10 uM after 48 hrs by sulphorhodamine B assay; conditions: read-out: GI; outline: as §1
SR = assay: Cytotoxicity against human SR cells assessed as growth inhibition at 10 uM after 48 hrs by sulphorhodamine B assay; conditions: read-out: GI; outline: as §1
A498 = assay: Cytotoxicity against human A498 cells assessed as growth inhibition at 10 uM after 48 hrs by sulphorhodamine B assay; conditions: A498, 48 h, read-out: GI; outline: as §1
RPMI-8226 = assay: Cytotoxicity against human RPMI8226 cells assessed as growth inhibition at 10 uM after 48 hrs by sulphorhodamine B assay; conditions: RPMI-8226, 48 h, read-out: GI; outline: as §1
MOLT-4 = assay: Cytotoxicity against human MOLT4 cells assessed as growth inhibition at 10 uM after 48 hrs by sulphorhodamine B assay; conditions: MOLT-4, 48 h, read-out: GI; outline: as §1
K562 = assay: Cytotoxicity against human K562 cells assessed as growth inhibition at 10 uM after 48 hrs by sulphorhodamine B assay; conditions: K562, 48 h, read-out: GI; outline: as §1
HL-60(TB) = assay: Cytotoxicity against human HL-60(TB) cells assessed as growth inhibition at 10 uM after 48 hrs by sulphorhodamine B assay; conditions: HL-60, 48 h, read-out: GI
Outline: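 NCI-60 one-dose primary screen run to the Drug Evaluation Branch protocol. Cells are exposed to a single 10 µM concentration for 48 h continuously, and growth is read by SRB protein assay. Data are reported as percent growth of treated cells, expressed as % growth inhibition.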

SK-OV-3 = assay: Cytotoxicity against human SKOV3 cells assessed as growth inhibition at 10 uM after 48 hrs by sulphorhodamine B assay; conditions: SK-OV-3, 48 h, read-out: GI; outline: as §1
CCRF-CEM = assay: Cytotoxicity against human CCRF-CEM cells assessed as growth inhibition at 10 uM after 48 hrs by sulphorhodamine B assay; conditions: read-out: GI; outline: as §1
OVCAR-5 = assay: Cytotoxicity against human OVCAR5 cells assessed as growth inhibition at 10 uM after 48 hrs by sulphorhodamine B assay; conditions: OVCAR-5, 48 h, read-out: GI; outline: as §1
OVCAR-4 = assay: Cytotoxicity against human OVCAR4 cells assessed as growth inhibition at 10 uM after 48 hrs by sulphorhodamine B assay; conditions: OVCAR-4, 48 h, read-out: GI; outline: as §1
IGROV-1 = assay: Cytotoxicity against human IGROV1 cells assessed as growth inhibition at 10 uM after 48 hrs by sulphorhodamine B assay; conditions: IGROV-1, 48 h, read-out: GI; outline: as §1
T47D = assay: Cytotoxicity against human T47D cells assessed as growth inhibition at 10 uM after 48 hrs by sulphorhodamine B assay; conditions: read-out: GI; outline: as §1
Hs-578T = assay: Cytotoxicity against human Hs578T cells assessed as growth inhibition at 10 uM after 48 hrs by sulphorhodamine B assay; conditions: read-out: GI; outline: as §1
NCI-H522 = assay: Cytotoxicity against human NCI-H522 cells assessed as growth inhibition at 10 uM after 48 hrs by sulphorhodamine B assay; conditions: NCI-H522, 48 h, read-out: GI; outline: as §1
HT-29 = assay: Cytotoxicity against human HT-29 cells assessed as growth inhibition at 10 uM after 48 hrs by sulphorhodamine B assay; conditions: HT-29, 48 h, read-out: GI; outline: as §1
MCF7 = assay: Cytotoxicity against human MCF7 cells assessed as growth inhibition at 10 uM after 48 hrs by sulphorhodamine B assay; conditions: MCF7, 48 h, read-out: GI; outline: as §1
MDA-MB-435 = assay: Cytotoxicity against human MDA-MB-435 cells assessed as growth inhibition at 10 uM after 48 hrs by sulphorhodamine B assay; conditions: MDA-MB-435, 48 h, read-out: GI; outline: as §1
HCT-15 = assay: Cytotoxicity against human HCT15 cells assessed as growth inhibition at 10 uM after 48 hrs by sulphorhodamine B assay; conditions: HCT-15, 48 h, read-out: GI; outline: as §1
MDA-MB-468 = assay: Cytotoxicity against human MDA-MB-468 cells assessed as growth inhibition at 10 uM after 48 hrs by sulphorhodamine B assay; conditions: MDA-MB-468, 48 h, read-out: GI; outline: as §1
HCT-116 = assay: Cytotoxicity against human HCT116 cells assessed as growth inhibition at 10 uM after 48 hrs by sulphorhodamine B assay; conditions: HCT-116, 48 h, read-out: GI; outline: as §1

## CC1CCCc2c1nc1ncnc(N)c1c2-c1ccc(Cl)cc1 (configuration not stated)
HOP-92
  inhibition of growth at 10 µM: 25.3%
NCI-H23
  inhibition of growth at 10 µM: < 10%
[1]
  inhibition of growth at 10 µM: < 10%
A549
  inhibition of growth at 10 µM: < 10%
NCI/ADR-RES
  inhibition of growth at 10 µM: < 10%
SNB-75
  inhibition of growth at 10 µM: 21.5%
U-251
  inhibition of growth at 10 µM: 14.5%
SNB-19
  inhibition of growth at 10 µM: 21.3%
SF-295
  inhibition of growth at 10 µM: < 10%
DU-145
  inhibition of growth at 10 µM: < 10%
SF-268
  inhibition of growth at 10 µM: 12.3%
PC-3
  inhibition of growth at 10 µM: 24.2%
UACC-62
  inhibition of growth at 10 µM: 13.8%
SK-MEL-2
  inhibition of growth at 10 µM: < 10%
SK-MEL-5
  inhibition of growth at 10 µM: 10.2%
M14
  inhibition of growth at 10 µM: < 10%
LOX IMVI
  inhibition of growth at 10 µM: < 10%
UO-31
  inhibition of growth at 10 µM: 10.1%
CAKI-1
  inhibition of growth at 10 µM: < 10%
RXF 393
  inhibition of growth at 10 µM: 11%
ACHN
  inhibition of growth at 10 µM: < 10%
SR
  inhibition of growth at 10 µM: < 10%
A498
  inhibition of growth at 10 µM: 27.7%
RPMI-8226
  inhibition of growth at 10 µM: 21.3%
MOLT-4
  inhibition of growth at 10 µM: < 10%
K562
  inhibition of growth at 10 µM: 25%
HL-60(TB)
  inhibition of growth at 10 µM: 12.4%
SK-OV-3
  inhibition of growth at 10 µM: 12%
CCRF-CEM
  inhibition of growth at 10 µM: 22.2%
OVCAR-5
  inhibition of growth at 10 µM: < 10%
OVCAR-4
  inhibition of growth at 10 µM: 17.8%
IGROV-1
  inhibition of growth at 10 µM: < 10%
T47D
  inhibition of growth at 10 µM: 40%
Hs-578T
  inhibition of growth at 10 µM: 14.7%
NCI-H522
  inhibition of growth at 10 µM: 11%
HT-29
  inhibition of growth at 10 µM: 13.3%
MCF7
  inhibition of growth at 10 µM: < 10%
MDA-MB-435
  inhibition of growth at 10 µM: < 10%
HCT-15
  inhibition of growth at 10 µM: 10%
MDA-MB-468
  inhibition of growth at 10 µM: 20%
HCT-116
  inhibition of growth at 10 µM: 14%

## CCSc1nc(N)c2c(-c3ccc(OC)cc3)c3c(nc2n1)C(C)CCC3 (configuration not stated)
HOP-92
  inhibition of growth at 10 µM: 26.8%
NCI-H23
  inhibition of growth at 10 µM: < 10%
[1]
  inhibition of growth at 10 µM: < 10%
A549
  inhibition of growth at 10 µM: 16%
NCI/ADR-RES
  inhibition of growth at 10 µM: < 10%
SNB-75
  inhibition of growth at 10 µM: < 10%
U-251
  inhibition of growth at 10 µM: 16%
SNB-19
  inhibition of growth at 10 µM: 12.5%
SF-295
  inhibition of growth at 10 µM: < 10%
DU-145
  inhibition of growth at 10 µM: 24.5%
SF-268
  inhibition of growth at 10 µM: < 10%
PC-3
  inhibition of growth at 10 µM: 31.4%
UACC-62
  inhibition of growth at 10 µM: 25%
SK-MEL-2
  inhibition of growth at 10 µM: < 10%
SK-MEL-5
  inhibition of growth at 10 µM: 11.4%
M14
  inhibition of growth at 10 µM: < 10%
LOX IMVI
  inhibition of growth at 10 µM: 10.6%
UO-31
  inhibition of growth at 10 µM: 10.5%
CAKI-1
  inhibition of growth at 10 µM: < 10%
RXF 393
  inhibition of growth at 10 µM: 25.9%
ACHN
  inhibition of growth at 10 µM: 30.8%
SR
  inhibition of growth at 10 µM: < 10%
A498
  inhibition of growth at 10 µM: < 10%
RPMI-8226
  inhibition of growth at 10 µM: 25.5%
MOLT-4
  inhibition of growth at 10 µM: 29%
K562
  inhibition of growth at 10 µM: 32.5%
HL-60(TB)
  inhibition of growth at 10 µM: 34.5%
SK-OV-3
  inhibition of growth at 10 µM: < 10%
CCRF-CEM
  inhibition of growth at 10 µM: 26.4%
OVCAR-5
  inhibition of growth at 10 µM: < 10%
OVCAR-4
  inhibition of growth at 10 µM: 26.8%
IGROV-1
  inhibition of growth at 10 µM: < 10%
T47D
  inhibition of growth at 10 µM: 41%
Hs-578T
  inhibition of growth at 10 µM: 36.2%
NCI-H522
  inhibition of growth at 10 µM: 13.2%
HT-29
  inhibition of growth at 10 µM: 23.3%
MCF7
  inhibition of growth at 10 µM: < 10%
MDA-MB-435
  inhibition of growth at 10 µM: < 10%
HCT-15
  inhibition of growth at 10 µM: 23.8%
MDA-MB-468
  inhibition of growth at 10 µM: 13.8%
HCT-116
  inhibition of growth at 10 µM: 20%
